The values that follow come from paper PMC2825290 (ACS chemical biology, 2010).

What is called IC50 is the point on the concentration scale where inhibition reaches its midpoint.

In data set [1] the test system is dorsoventral (DV) axis of zebrafish embryos (BMPR-I inhibition). Put plainly: Zebrafish embryo dorsalization. Particulars: for Dorsalization (EC100, μM): zebrafish embryos treated from 3-hpf, concentration when 100% of treated embryos are severely dorsalized, at least 20 embryos per condition. The format is in vivo.
The subject of data set [2] is intersomitic vessel (ISV) formation in Tg(Fli:EGFP)y1 embryos (VEGFR-2 inhibition). Put plainly: Zebrafish intersomitic vessel. The format is in vivo. Particulars: for Effect on ISV formation (words, no concentration given): ISV visualized at 48-hpf.
A further data set concerns zebrafish embryos. Put plainly: Zebrafish embryo nonspecific toxicity. The following applies: for Early lethality at 20 μM: administered at 3-hpf.
Data set [3] concerns VEGF-stimulated Flk1 phosphorylation. Put plainly: Western blot, VEGF-stimulated Flk1 phosphorylation in BAEC. The format is cell-based, bovine. (A western blot detects proteins with antibodies after separation by electrophoresis.)
Another data set concerns the target caALK3 (Homo sapiens, UniProt P36894, Q233D). Kind of data set: BMP reporter subtype analysis, caALK3. The data set is classed as cell-based.
In data set [4] the target is human platelet-derived growth factor receptor-β (PDGFRβ) (Homo sapiens, UniProt P09619). Kind of data set: In vitro kinase assay PDGFRβ. The data set is classed as biochemical. Particulars: purified human enzyme, 10 μM ATP.
Data set [5] relates to Activin A-induced Smad2 phosphorylation. Kind of data set: Western blot, Activin A-induced Smad2 phosphorylation in HEK293 cells. The data set is classed as cell-based. Particulars: Activin-A 40 ng/ml. The method, boiled down: (§1)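 Confluent HEK293 cells were serum-starved, then pretreated with the test compound or DMSO for 30 min. They were then stimulated for 30 min with Activin-A at 40 ng/ml (p-Smad2) or BMP4 at 50 ng/ml (p-p38 MAPK). Cells were lysed with protease and phosphatase inhibitors, and lysates were run on SDS-PAGE and transferred to PVDF. Phospho-proteins were detected by infrared-dye secondary antibodies.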

Data set [6] deals with BMP4-induced Smad 1/5/8 phosphorylation. Put plainly: Western blot, BMP4-induced Smad1/5/8 phosphorylation in HEK293 cells. The format is cell-based. The following applies: BMP4 50 ng/ml.
In data set [7] the target is human VEGF type-II receptor (KDR/Flk-1/VEGFR2) (Homo sapiens, UniProt P35968). Put plainly: In vitro kinase assay KDR. The format is biochemical.
Data set [8] deals with BMP4-induced p38 MAPK phosphorylation. Kind of data set: Western blot, BMP4-induced p38 MAPK phosphorylation in HEK293 cells. The data set is classed as cell-based. The method, boiled down: as §1
Data set [9] concerns BMP-responsive C2C12BRA cells (Id1 promoter-firefly luciferase reporter), BMP4. Kind of data set: BMP-responsive luciferase reporter assay. The following applies: read-out: IC50 in BMP-responsive luciferase reporter assay. The format is cell-based. (In general: A reporter such as luciferase makes a cellular process visible.)
Data set [10] deals with human AMP-activated protein kinase (AMPK/A1/B1/G1) (Homo sapiens, UniProt Q13131). Kind of data set: In vitro kinase assay AMPK. The format is biochemical. The following applies: purified human enzyme, 10 μM ATP.
Another data set concerns caALK6. Put plainly: BMP reporter subtype analysis, caALK6. Particulars: C2C12BRA cells transfected with constitutively active ALK6. The format is cell-based.
Data set [11] deals with T1, human TGFβ type-I receptor activin receptor-like kinase 5 (Alk5/TGFβR1) (Homo sapiens, UniProt P36897).
T1 sequence (P36897 34-503): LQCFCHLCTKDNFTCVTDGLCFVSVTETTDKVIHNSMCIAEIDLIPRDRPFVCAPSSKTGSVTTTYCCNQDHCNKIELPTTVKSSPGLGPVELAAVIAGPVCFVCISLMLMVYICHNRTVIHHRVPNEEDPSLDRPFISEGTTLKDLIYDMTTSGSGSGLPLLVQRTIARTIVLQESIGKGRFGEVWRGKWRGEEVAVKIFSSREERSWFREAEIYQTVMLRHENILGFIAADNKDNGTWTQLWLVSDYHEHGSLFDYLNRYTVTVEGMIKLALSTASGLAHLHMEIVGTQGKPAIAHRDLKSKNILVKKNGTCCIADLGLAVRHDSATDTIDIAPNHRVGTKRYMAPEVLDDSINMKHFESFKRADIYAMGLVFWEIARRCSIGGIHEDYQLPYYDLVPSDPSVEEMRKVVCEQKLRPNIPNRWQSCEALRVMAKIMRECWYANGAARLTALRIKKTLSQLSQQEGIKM
Put plainly: In vitro kinase assay ALK5. The format is biochemical. Particulars: purified human enzyme, 10 μM ATP.

The test system of data set [12] is human umbilical vein endothelial cells (HUVEC). Put plainly: Endothelial tubule formation. The format is cell-based. Particulars: 15hr incubation. The method, boiled down:
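HUVECs were maintained in EGM-2 on 0.2% gelatin-coated dishes. 1.5 ×10^4 cells were plated on wells pre-coated with extracellular matrix gel and treated with the test compound or DMSO. After 15 hr incubation, tubular network formation was examined by inverted light microscopy.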

Data set [13] has as its system VEGF-induced phosphorylation of AKT. Kind of data set: Western blot, VEGF-stimulated Akt phosphorylation in BAEC. The data set is classed as cell-based, bovine. The essentials: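 Bovine aortic endothelial cells were grown in DMEM with 10% FBS on 0.2% gelatin-coated dishes. Confluent cells were serum-starved for 18–24 hrs, treated with the test compound or DMSO for 30 min, then stimulated for 8 min with 50 ng/ml VEGF165. Lysates, prepared with protease and phosphatase inhibitors, were immunoblotted for p-AKT and total AKT with infrared-dye detection.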

Each structure is given as a SMILES string. “Also recorded” adds a separate entry of the source.

Sequence of human VEGF type-II receptor (KDR/Flk-1/VEGFR2) (P35968 20-1356): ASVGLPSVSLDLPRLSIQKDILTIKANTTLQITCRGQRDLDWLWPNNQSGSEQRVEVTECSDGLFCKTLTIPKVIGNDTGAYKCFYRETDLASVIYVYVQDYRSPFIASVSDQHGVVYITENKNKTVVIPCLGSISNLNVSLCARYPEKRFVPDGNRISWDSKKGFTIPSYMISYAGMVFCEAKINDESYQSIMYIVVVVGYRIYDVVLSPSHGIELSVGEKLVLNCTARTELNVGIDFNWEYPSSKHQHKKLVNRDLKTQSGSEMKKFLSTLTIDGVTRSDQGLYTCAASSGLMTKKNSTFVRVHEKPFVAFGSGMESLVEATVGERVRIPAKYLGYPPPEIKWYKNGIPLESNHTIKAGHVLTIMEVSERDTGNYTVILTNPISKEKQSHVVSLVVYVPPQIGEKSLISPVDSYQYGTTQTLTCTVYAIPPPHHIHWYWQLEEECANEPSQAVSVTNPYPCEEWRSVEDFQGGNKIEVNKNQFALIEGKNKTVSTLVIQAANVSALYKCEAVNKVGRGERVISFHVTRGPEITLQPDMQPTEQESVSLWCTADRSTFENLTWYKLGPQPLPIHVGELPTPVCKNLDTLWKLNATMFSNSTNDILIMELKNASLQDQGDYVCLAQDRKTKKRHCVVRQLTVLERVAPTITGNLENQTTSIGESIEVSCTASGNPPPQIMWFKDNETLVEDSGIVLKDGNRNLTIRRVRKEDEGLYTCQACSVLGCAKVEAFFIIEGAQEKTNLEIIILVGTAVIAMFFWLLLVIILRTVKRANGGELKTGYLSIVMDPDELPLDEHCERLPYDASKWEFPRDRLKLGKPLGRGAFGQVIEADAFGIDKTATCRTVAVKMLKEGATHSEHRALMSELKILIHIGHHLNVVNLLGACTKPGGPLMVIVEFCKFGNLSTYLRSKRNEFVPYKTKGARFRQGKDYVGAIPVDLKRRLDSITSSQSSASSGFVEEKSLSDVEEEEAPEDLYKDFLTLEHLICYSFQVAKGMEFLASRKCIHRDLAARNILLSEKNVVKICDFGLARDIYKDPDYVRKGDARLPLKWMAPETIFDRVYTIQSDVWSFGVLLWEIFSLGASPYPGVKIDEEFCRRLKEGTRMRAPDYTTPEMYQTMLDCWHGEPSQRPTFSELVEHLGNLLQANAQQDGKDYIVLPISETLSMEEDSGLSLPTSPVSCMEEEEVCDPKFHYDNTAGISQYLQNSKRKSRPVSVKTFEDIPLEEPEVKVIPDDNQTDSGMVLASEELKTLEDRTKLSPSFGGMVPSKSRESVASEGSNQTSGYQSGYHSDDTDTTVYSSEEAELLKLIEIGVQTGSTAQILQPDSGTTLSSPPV
Sequence of caALK3 (P36894 24-532 Q233D): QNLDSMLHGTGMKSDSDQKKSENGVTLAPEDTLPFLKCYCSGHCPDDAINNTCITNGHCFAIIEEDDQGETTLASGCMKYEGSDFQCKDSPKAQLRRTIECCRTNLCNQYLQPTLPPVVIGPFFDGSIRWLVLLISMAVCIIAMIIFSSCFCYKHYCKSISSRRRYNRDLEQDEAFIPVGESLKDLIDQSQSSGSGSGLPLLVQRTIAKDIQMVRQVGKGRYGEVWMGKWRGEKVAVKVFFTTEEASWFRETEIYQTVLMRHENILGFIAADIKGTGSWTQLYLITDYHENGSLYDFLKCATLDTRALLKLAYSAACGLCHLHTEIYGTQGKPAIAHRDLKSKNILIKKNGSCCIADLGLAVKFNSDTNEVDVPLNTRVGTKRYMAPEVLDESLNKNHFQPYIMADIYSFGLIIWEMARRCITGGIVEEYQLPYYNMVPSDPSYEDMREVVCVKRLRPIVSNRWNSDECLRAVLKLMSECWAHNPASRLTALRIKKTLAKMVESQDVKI
Sequence of human platelet-derived growth factor receptor-β (PDGFRβ) (P09619 33-1106): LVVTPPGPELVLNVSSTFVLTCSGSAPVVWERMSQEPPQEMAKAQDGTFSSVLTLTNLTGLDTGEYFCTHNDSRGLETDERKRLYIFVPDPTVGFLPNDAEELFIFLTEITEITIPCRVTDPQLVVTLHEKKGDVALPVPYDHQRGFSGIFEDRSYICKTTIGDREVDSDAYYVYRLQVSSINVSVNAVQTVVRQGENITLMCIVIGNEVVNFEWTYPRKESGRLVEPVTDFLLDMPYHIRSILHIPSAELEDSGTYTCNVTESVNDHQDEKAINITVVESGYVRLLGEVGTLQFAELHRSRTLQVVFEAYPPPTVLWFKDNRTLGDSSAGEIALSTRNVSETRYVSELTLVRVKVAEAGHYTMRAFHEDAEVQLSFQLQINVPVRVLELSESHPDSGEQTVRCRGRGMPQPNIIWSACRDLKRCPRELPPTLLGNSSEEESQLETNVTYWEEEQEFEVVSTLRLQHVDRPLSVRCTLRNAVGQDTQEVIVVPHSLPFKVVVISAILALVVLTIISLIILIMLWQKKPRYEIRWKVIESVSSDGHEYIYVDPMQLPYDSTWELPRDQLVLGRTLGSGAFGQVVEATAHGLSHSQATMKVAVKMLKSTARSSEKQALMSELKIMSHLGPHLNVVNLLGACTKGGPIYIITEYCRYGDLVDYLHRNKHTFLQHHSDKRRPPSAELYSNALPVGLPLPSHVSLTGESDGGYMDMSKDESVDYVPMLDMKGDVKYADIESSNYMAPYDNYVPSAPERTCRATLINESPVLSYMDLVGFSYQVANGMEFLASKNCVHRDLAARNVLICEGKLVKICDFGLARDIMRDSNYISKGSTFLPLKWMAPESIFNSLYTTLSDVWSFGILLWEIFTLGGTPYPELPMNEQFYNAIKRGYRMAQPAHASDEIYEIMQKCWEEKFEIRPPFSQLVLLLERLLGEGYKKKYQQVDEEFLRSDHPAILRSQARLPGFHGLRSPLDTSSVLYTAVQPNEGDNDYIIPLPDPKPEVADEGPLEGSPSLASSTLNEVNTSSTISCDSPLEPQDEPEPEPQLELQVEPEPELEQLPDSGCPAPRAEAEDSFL
Sequence of human AMP-activated protein kinase (AMPK/A1/B1/G1) (Q13131 whole entry): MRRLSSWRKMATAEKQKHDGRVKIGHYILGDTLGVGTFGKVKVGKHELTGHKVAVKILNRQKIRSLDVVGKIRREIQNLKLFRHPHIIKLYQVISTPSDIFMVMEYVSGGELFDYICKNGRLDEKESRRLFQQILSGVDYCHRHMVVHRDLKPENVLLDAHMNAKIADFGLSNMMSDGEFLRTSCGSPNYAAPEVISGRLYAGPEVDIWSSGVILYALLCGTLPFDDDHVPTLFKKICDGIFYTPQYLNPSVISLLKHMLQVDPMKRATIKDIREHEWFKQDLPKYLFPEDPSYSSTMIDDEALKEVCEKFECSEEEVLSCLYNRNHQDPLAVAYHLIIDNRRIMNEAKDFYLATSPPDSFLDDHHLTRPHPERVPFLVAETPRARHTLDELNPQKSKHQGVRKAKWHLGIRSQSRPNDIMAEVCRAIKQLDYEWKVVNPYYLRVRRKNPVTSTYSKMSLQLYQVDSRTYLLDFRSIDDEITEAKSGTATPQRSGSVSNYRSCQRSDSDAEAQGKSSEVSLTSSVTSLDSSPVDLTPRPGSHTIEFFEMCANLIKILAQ
Sequence of human AMP-activated protein kinase (AMPK/A1/B1/G1) (Q9Y478 whole entry partner): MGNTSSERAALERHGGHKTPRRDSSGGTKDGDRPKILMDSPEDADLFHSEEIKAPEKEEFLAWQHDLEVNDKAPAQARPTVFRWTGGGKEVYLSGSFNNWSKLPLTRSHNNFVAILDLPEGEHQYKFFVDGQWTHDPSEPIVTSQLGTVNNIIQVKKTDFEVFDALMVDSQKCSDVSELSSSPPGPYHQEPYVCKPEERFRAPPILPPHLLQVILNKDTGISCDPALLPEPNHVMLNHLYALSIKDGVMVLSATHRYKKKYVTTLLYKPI
Sequence of human AMP-activated protein kinase (AMPK/A1/B1/G1) (P54619 whole entry partner): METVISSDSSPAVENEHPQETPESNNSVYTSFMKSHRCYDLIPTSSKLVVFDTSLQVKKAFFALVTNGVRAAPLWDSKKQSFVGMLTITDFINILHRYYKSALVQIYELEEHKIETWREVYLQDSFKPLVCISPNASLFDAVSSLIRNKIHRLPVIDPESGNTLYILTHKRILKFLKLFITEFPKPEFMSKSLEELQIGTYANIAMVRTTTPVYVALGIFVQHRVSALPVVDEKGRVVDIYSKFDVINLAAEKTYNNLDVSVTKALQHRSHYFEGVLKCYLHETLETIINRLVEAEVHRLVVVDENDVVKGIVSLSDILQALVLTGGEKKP

Regarding `c1cc(-c2cnn3cc(-c4ccc(OCCN5CCCCC5)cc4)cnc23)ccn1` [DM, dorsomorphin, reference compound], the “Dorsalization at 2 μM” value in [1] (2 μM, administered at 3-hpf) is reported as “dorsalized zebrafish embryos”. Moreover, the “Effect on ISV formation at 10 μM” value in data set [2] (administered at 12-hpf) is “blocked intersomitic vessel (ISV) formation”; in data set [2] (administered at 12-hpf, listed as dorsomorphin) it was “completely inhibited ISV formation”. Further, the “Early lethality at 20 μM” value with zebrafish embryos is recorded as “substantial early lethality”. For the same molecule, the “Effect on VEGF-stimulated Flk1 phosphorylation” value in data set [3] (50ng/ml VEGF165) was “suppressed VEGF-dependent Flk1 phosphorylation in a dose-dependent manner”; in data set [3] (50ng/ml VEGF165, listed as dorsomorphin) it was “inhibited the VEGF-stimulated Flk1 phosphorylation in a dose-dependent manner”.
Consider `CC(C)Oc1ccc(-c2cnc3c(-c4ccnc5ccccc45)cnn3c2)cc1` [DMH1, 4-(6-(4-isopropoxyphenyl)pyrazolo[1,5-a]pyrimidin-3-yl)quinoline], for which the IC50 against caALK3 is under 500 nM; in data set [7], over 30 µM; in data set [9] it was about 100 nM. Moreover, the “IC50 PDGFRβ” value in [4] is given as “without any detectable inhibition”. In addition, the “Effect on Activin A-induced Smad2 phosphorylation” value in data set [5] was “no effect”. Also, the “Effect on BMP-induced Smad1/5/8 activation” value in data set [6] is recorded as “selectively inhibited the BMP-induced Smad1/5/8 activation; also recorded: blocked BMP4-induced Smad 1/5/8 phosphorylation”. For the same molecule, the “Dorsalization at 0.2 μM” value in [1] (0.2 μM, treated from 3-hpf) is “caused severe dorsalization”. Besides, in data set [7] (purified human enzyme, 10 μM ATP), the “IC50 KDR (VEGFR2)” value is on record as “without any detectable inhibition”. Moreover, in data set [8], the “Effect on BMP4-induced p38 MAPK phosphorylation” value is on record as “no effect”. In data set [2] (100 μM, treated from 12-hpf), the “Effect on ISV formation at 100 μM” value is given as “no effect on ISV formation”. For the same molecule, in data set [2] (administered at 12-hpf), the “Effect on ISV formation (words, no concentration given)” value is reported as “did not have any detectible effect on ISV formation”. Moreover, the “IC50 AMPK” value in data set [10] is listed as “without any detectable inhibition”. In the data set with caALK6, the “Effect on signaling by caALK6” value is reported as “negligible effect on signaling by caALK6”. Also, the “IC50 ALK5 (TGFβR-I)” value in data set [11] was “without any detectable inhibition”. The “Effect on VEGF-stimulated Flk1 phosphorylation” value in [3] (50ng/ml VEGF165) was “no effect on VEGF-induced Flk1 phosphorylation”.
For `c1ccc2c(-c3cnn4cc(-c5ccc(OCCN6CCOCC6)cc5)cnc34)ccnc2c1` [DMH2, 4-(2-(4-(3-(quinolin-4-yl)pyrazolo[1,5-a]pyrimidin-6-yl)phenoxy)ethyl)morpholine], in data set [1], the “Dorsalization (EC100, μM)” value was about 0.1 µM. Moreover, the “Effect on ISV formation (words, no concentration given)” value in [2] (administered at 12-hpf) was “did not have any detectible effect on ISV formation”. For the same molecule, the IC50 in [9] is about 20 nM. Also, the “Nonspecific developmental effects” value in the data set with zebrafish embryos (at higher concentrations) was “caused nonspecific developmental effects at higher concentrations”.
Take `CN(C)CCCOc1ccc(-c2cnc3c(-c4ccnc5ccccc45)cnn3c2)cc1` [DMH3, N,N-dimethyl-3-(4-(3-(quinolin-4-yl)pyrazolo[1,5-a]pyrimidin-6-yl)phenoxy)propan-1-amine]: the “Dorsalization (EC100, μM)” value in data set [1] is about 1 µM. In addition, the “Effect on ISV formation (words, no concentration given)” value in data set [2] (administered at 12-hpf) was “did not have any detectible effect on ISV formation”. Further, the IC50 in data set [9] was about 7 nM.
`c1ccc(-c2cnn3cc(-c4ccc(OCCN5CCOCC5)cc4)cnc23)cc1` [DMH4, 4-(2-(4-(3-phenylpyrazolo[1,5-a]pyrimidin-6-yl)phenoxy)ethyl)morpholine]: the “Effect on dorsoventral axis at 50 μM” value in [1] (50 μM, treated from 3-hpf) is “no effect on dorsoventral axis”. In data set [1] (administered at 3-hpf), the “Effect on DV axis (words, no concentration given)” value was “no discernable effect on DV axis”. The “Dorsalization (EC100, μM)” value in data set [1] was “No (>50) μM”. Further, the “Effect on ISV and SIV formation at 1 μM” value in [2] (1 μM) was “disrupted both ISV and SIV formation”. The “Effect on ISV formation (words, no concentration given)” value in data set [2] (administered at 12-hpf) is “caused significant defects in the ISV and the subintestinal vessel (SIV)”. In [3] (50ng/ml VEGF165), the “Effect on VEGF-stimulated Flk1 phosphorylation” value is on record as “effectively blocked VEGF-stimulated phosphorylation; also recorded: blocked VEGF-induced phosphorylation”. The “Effect on tubular network formation at 1 μM” value in data set [12] is on record as “effectively blocked angiogenesis; also recorded: blocked VEGF-induced tubular network formation”. For the same molecule, in data set [13], the “Effect on VEGF-stimulated Akt phosphorylation” value was “effectively blocked VEGF-stimulated phosphorylation; also recorded: blocked VEGF-induced phosphorylation”.
For the molecule `c1ccc2c(-c3cnn4cc(-c5ccc(N6CCNCC6)cc5)cnc34)ccnc2c1` [LDN-193189, reference compound], the “Dorsalization (EC100, μM)” value in data set [1] turned out to be 3 µM. For the same molecule, in [2] (20 μM, administered at 12-hpf), the “Effect on ISV formation at 20 μM” value is on record as “significantly inhibited ISV formation”. Further, the “Early lethality at 20 μM” value in the data set with zebrafish embryos is on record as “substantial early lethality”.
